Results as given in ChEMBL document CHEMBL2346629, “Discovery and characterization of novel allosteric FAK inhibitors” (Eur J Med Chem, 2013).

Columns and labels:
[1] = molecular target: Serine/threonine-protein kinase PAK 3 (Homo sapiens) (UniProt O75914); assay: Inhibition of PAK3 (unknown origin) using [gamma-33P]ATP assessed as residual activity at 3 uM
[2] = molecular target: Serine/threonine-protein kinase Nek7 (Homo sapiens) (UniProt Q8TDX7); assay: Inhibition of NEK7 (unknown origin) using [gamma-33P]ATP assessed as residual activity at 3 uM
[3] = molecular target: Serine/threonine-protein kinase Nek4 (Homo sapiens) (UniProt P51957); assay: Inhibition of NEK4 (unknown origin) using [gamma-33P]ATP assessed as residual activity at 3 uM
[4] = molecular target: Serine/threonine-protein kinase Nek2 (Homo sapiens) (UniProt P51955); assay: Inhibition of NEK2 (unknown origin) using [gamma-33P]ATP assessed as residual activity at 3 uM
[5] = molecular target: Dual specificity mitogen-activated protein kinase kinase 2 (Homo sapiens) (UniProt P36507); assay: Inhibition of MEK2 (unknown origin) using [gamma-33P]ATP assessed as residual activity at 3 uM
Summary of the method: (§1)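 Contract radiometric panel screen of 288 kinases (261 wild-type, 27 mutant). Inhibition was read by [gamma-33P]ATP radioactivity incorporation.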

[6] = molecular target: MAP/microtubule affinity-regulating kinase 3 (Homo sapiens) (UniProt P27448); assay: Inhibition of MARK3 (unknown origin) using [gamma-33P]ATP assessed as residual activity at 3 uM; summary of the method: as §1
Chain of MAP/microtubule affinity-regulating kinase 3 (Homo sapiens) (P27448 whole entry, looked up): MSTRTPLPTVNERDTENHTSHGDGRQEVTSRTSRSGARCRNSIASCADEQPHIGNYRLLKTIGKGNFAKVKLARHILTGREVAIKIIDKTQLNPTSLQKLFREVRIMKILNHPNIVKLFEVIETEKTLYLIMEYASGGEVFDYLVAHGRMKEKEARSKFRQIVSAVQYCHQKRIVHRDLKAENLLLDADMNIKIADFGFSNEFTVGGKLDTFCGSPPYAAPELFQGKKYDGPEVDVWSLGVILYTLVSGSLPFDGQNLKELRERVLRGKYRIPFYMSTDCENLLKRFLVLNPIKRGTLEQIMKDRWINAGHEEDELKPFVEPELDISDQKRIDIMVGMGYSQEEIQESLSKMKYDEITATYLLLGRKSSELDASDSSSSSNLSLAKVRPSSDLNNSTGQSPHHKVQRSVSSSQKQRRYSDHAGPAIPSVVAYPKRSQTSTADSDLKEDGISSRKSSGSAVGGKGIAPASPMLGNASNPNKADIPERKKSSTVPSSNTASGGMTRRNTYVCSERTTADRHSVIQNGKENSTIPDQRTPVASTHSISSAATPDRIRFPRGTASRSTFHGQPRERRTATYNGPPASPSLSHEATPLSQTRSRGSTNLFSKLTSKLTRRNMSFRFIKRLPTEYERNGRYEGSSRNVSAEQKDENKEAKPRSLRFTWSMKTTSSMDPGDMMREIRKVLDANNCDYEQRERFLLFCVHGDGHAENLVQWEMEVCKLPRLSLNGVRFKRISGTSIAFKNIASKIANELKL

[7] = molecular target: Casein kinase II subunit alpha (Homo sapiens) (UniProt P68400); assay: Inhibition of CK2a (unknown origin) using [gamma-33P]ATP assessed as residual activity at 3 uM
Summary of the method: (§2)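 Reaction Biology HotSpot radiometric profiling panel of 288 kinases (261 wild-type, 27 mutant). Kinase activity was read out by incorporation of [γ-33P]ATP.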

[8] = molecular target: Casein kinase I isoform gamma-2 (Homo sapiens) (UniProt P78368); assay: Inhibition of CK1g2 (unknown origin) using [gamma-33P]ATP assessed as residual activity at 3 uM; summary of the method: as §2
Chain of Casein kinase I isoform gamma-2 (Homo sapiens) (P78368 whole entry, looked up, canonical isoform): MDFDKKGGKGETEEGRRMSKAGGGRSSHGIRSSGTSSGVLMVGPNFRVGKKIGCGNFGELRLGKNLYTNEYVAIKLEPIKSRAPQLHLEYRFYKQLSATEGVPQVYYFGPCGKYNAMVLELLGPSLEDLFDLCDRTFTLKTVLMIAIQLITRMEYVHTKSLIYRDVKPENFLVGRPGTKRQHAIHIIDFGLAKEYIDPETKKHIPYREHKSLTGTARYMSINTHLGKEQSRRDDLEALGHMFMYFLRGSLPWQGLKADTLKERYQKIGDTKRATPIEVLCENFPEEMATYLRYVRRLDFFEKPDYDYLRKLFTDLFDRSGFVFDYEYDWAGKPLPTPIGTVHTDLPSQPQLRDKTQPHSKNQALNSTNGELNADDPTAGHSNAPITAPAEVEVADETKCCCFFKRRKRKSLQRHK

[9] = molecular target: Casein kinase I isoform delta (Homo sapiens) (UniProt P48730); assay: Inhibition of CK1d (unknown origin) using [gamma-33P]ATP assessed as residual activity at 3 uM
Summary of the method: (§3)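 Radiometric profiling across 288 kinases (261 wild-type, 27 mutant), run as an outsourced service. Inhibition read out as [gamma-33P]ATP incorporation into substrate.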

[10] = molecular target: MAP kinase-activated protein kinase 2 (Homo sapiens) (UniProt P49137); assay: Inhibition of MAPKAPK2 (unknown origin) using [gamma-33P]ATP assessed as residual activity at 3 uM
Summary of the method: (§4)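 Radiometric kinase profiling service covering 288 kinases (261 wild-type, 27 mutant). Inhibition was read as incorporation from [γ-³³P]ATP.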

[11] = molecular target: Tyrosine-protein kinase JAK1 (Homo sapiens) (UniProt P23458); assay: Inhibition of JAK1 (unknown origin) using [gamma-33P]ATP assessed as residual activity at 3 uM; summary of the method: as §4
[12] = molecular target: Aurora kinase B (Homo sapiens) (UniProt Q96GD4); assay: Inhibition of Aurora B (unknown origin) using [gamma-33P]ATP assessed as residual activity at 3 uM; summary of the method: as §3
[13] = molecular target: NUAK family SNF1-like kinase 1 (Homo sapiens) (UniProt O60285); assay: Inhibition of ARK5 (unknown origin) using [gamma-33P]ATP assessed as residual activity at 3 uM; summary of the method: as §3
[14] = molecular target: ALK tyrosine kinase receptor (Homo sapiens) (UniProt Q9UM73); assay: Inhibition of ALK (unknown origin) using [gamma-33P]ATP assessed as residual activity at 3 uM; summary of the method: as §3
[15] = molecular target: Tyrosine-protein kinase ABL2 (Homo sapiens) (UniProt P42684); assay: Inhibition of ABL2 (unknown origin) using [gamma-33P]ATP assessed as residual activity at 3 uM; summary of the method: as §3
[16] = molecular target: Tyrosine-protein kinase Tec (Homo sapiens) (UniProt P42680); assay: Inhibition of TEC (unknown origin) using [gamma-33P]ATP assessed as residual activity at 3 uM
[17] = molecular target: Tyrosine-protein kinase SYK (Homo sapiens) (UniProt P43405); assay: Inhibition of SYK (unknown origin) using [gamma-33P]ATP assessed as residual activity at 3 uM
[18] = molecular target: Serine/threonine-protein kinase Sgk2 (Homo sapiens) (UniProt Q9HBY8); assay: Inhibition of SGK2 (unknown origin) using [gamma-33P]ATP assessed as residual activity at 3 uM
Chain of Serine/threonine-protein kinase Sgk2 (Homo sapiens) (Q9HBY8 whole entry): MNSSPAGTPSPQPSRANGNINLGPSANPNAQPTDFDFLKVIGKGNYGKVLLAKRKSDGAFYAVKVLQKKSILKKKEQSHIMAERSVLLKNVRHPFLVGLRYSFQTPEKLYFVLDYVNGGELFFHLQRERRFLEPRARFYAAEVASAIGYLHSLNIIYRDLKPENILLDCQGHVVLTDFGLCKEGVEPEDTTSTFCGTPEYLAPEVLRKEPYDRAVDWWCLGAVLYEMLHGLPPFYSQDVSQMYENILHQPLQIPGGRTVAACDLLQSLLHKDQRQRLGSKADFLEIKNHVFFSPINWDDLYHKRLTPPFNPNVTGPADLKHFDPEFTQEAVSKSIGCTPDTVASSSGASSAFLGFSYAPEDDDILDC

[19] = molecular target: Receptor-interacting serine/threonine-protein kinase 2 (Homo sapiens) (UniProt O43353); assay: Inhibition of RIPK2 (unknown origin) using [gamma-33P]ATP assessed as residual activity at 3 uM
[20] = molecular target: Insulin-like growth factor 1 receptor (Homo sapiens) (UniProt P08069); assay: Inhibition of IGF-1R (unknown origin) using [gamma-33P]ATP assessed as residual activity at 3 uM; summary of the method: as §4
Chain of Insulin-like growth factor 1 receptor (Homo sapiens) (P08069 31-736 limits assumed): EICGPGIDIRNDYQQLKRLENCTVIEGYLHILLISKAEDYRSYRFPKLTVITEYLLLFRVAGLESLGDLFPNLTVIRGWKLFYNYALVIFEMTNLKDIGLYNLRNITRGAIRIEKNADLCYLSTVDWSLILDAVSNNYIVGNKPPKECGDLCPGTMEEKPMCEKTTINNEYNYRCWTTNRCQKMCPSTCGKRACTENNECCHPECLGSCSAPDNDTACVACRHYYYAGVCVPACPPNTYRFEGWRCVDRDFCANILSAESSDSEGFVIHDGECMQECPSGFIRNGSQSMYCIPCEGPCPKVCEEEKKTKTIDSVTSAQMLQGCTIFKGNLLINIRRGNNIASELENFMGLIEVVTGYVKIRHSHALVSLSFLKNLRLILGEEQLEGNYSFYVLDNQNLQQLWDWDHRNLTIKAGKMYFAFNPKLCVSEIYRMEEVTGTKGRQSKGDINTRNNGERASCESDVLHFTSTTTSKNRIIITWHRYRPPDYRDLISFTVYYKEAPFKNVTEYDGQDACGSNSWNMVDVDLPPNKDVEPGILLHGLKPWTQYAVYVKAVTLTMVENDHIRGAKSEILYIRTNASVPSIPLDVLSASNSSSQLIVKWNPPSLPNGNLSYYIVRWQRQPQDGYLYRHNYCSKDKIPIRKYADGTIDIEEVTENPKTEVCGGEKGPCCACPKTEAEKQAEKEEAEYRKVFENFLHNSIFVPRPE
Chain of Insulin-like growth factor 1 receptor (Homo sapiens) (P08069 741-1367 limits assumed): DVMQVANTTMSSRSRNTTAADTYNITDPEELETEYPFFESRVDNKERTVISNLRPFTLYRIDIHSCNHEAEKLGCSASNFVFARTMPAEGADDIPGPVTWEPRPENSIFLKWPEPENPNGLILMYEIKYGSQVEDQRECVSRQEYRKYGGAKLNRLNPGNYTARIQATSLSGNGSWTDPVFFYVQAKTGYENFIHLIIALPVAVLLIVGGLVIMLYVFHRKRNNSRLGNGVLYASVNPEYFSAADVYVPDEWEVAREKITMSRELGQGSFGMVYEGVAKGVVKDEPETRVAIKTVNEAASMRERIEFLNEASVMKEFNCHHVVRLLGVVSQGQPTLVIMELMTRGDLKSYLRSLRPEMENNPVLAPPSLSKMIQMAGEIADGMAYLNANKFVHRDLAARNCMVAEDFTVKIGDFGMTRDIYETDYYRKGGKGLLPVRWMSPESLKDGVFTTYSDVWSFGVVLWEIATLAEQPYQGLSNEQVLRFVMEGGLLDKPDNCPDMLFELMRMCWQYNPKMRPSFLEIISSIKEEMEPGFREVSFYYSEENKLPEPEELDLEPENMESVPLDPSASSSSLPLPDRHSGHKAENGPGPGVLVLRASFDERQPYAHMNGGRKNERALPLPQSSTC

[21] = molecular target: Tyrosine-protein kinase FRK (Homo sapiens) (UniProt P42685); assay: Inhibition of FRK (unknown origin) using [gamma-33P]ATP assessed as residual activity at 3 uM; summary of the method: as §4
[22] = molecular target: Fibroblast growth factor receptor 2 (Homo sapiens) (UniProt P21802); assay: Inhibition of FGFR2 (unknown origin) using [gamma-33P]ATP assessed as residual activity at 3 uM; summary of the method: as §2
[23] = molecular target: Mitogen-activated protein kinase 1 (Homo sapiens) (UniProt P28482); assay: Inhibition of ERK2 (unknown origin) using [gamma-33P]ATP assessed as residual activity at 3 uM; summary of the method: as §2
[24] = molecular target: Mitogen-activated protein kinase 3 (Homo sapiens) (UniProt P27361); assay: Inhibition of ERK1 (unknown origin) using [gamma-33P]ATP assessed as residual activity at 3 uM; summary of the method: as §2
Chain of Mitogen-activated protein kinase 3 (Homo sapiens) (P27361 whole entry): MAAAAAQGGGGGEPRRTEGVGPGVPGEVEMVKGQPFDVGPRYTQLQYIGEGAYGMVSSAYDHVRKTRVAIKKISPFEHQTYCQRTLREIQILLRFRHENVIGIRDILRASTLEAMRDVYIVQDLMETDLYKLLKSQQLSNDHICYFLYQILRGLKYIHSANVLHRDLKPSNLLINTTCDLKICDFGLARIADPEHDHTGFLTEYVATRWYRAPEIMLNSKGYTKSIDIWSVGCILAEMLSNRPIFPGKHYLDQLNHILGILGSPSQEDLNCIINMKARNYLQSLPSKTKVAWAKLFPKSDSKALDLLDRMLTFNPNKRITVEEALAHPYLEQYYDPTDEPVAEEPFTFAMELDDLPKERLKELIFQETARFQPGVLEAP

[25] = molecular target: Ephrin type-A receptor 8 (Homo sapiens) (UniProt P29322); assay: Inhibition of EPHA8 (unknown origin) using [gamma-33P]ATP assessed as residual activity at 3 uM; summary of the method: as §2
Chain of Ephrin type-A receptor 8 (Homo sapiens) (P29322 whole entry): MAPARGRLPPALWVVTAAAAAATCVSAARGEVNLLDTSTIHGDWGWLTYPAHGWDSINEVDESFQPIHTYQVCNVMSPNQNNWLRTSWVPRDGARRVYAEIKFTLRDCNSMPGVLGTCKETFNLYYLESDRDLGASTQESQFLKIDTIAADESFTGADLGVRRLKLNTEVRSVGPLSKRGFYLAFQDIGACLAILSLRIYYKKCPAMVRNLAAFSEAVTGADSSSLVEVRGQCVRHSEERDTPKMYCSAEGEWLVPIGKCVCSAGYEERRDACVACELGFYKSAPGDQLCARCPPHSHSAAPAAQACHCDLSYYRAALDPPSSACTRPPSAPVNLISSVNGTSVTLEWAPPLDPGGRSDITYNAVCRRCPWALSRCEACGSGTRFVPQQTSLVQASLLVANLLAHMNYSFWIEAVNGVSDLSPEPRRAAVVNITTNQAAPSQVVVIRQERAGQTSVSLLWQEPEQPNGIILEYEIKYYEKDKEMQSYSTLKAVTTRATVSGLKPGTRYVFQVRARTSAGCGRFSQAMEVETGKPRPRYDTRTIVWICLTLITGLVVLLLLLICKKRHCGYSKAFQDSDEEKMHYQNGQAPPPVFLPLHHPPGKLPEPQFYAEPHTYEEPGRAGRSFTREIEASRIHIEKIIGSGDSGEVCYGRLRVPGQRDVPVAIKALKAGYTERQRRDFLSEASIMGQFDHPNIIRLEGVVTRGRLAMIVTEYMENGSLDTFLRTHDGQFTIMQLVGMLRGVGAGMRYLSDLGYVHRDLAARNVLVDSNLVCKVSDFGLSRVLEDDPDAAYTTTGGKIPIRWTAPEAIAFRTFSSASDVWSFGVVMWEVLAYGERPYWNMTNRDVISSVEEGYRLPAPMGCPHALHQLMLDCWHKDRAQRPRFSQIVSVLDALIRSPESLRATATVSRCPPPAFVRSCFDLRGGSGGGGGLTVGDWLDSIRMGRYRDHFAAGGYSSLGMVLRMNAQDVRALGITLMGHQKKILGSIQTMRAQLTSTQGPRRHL

[26] = molecular target: Serine/threonine-protein kinase PLK2 (Homo sapiens) (UniProt Q9NYY3); assay: Inhibition of PLK2 (unknown origin) using [gamma-33P]ATP assessed as residual activity at 3 uM
[27] = molecular target: Protein kinase C theta type (Homo sapiens) (UniProt Q04759); assay: Inhibition of PKCtheta (unknown origin) using [gamma-33P]ATP assessed as residual activity at 3 uM
[28] = molecular target: Protein kinase C delta type (Homo sapiens) (UniProt Q05655); assay: Inhibition of PKCd (unknown origin) using [gamma-33P]ATP assessed as residual activity at 3 uM
Chain of Protein kinase C delta type (Homo sapiens) (Q05655 whole entry, looked up): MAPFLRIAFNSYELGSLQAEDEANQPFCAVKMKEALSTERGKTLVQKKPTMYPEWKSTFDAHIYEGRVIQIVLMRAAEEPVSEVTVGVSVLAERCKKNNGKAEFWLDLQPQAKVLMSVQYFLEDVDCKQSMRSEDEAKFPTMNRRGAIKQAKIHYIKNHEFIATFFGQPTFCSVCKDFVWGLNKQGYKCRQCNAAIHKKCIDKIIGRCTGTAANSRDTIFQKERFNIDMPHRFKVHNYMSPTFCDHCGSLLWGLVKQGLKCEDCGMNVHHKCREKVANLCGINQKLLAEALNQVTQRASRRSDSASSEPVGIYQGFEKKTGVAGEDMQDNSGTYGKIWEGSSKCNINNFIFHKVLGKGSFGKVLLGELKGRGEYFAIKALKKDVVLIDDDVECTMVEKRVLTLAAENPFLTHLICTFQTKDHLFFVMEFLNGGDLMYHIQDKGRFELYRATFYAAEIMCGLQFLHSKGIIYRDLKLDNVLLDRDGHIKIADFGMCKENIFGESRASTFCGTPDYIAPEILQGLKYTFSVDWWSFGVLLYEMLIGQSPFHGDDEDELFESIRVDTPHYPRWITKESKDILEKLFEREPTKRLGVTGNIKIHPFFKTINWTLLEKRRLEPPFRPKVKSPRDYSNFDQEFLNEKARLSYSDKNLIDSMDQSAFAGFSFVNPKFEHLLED

[29] = molecular target: Ephrin type-A receptor 1 (Homo sapiens) (UniProt P21709); assay: Inhibition of EPHA1 (unknown origin) using [gamma-33P]ATP assessed as residual activity at 3 uM; summary of the method: as §2
[30] = molecular target: Eukaryotic elongation factor 2 kinase (Homo sapiens) (UniProt O00418); assay: Inhibition of EEF2K (unknown origin) using [gamma-33P]ATP assessed as residual activity at 3 uM; summary of the method: as §2
[31] = molecular target: Serine/threonine-protein kinase DCLK2 (Homo sapiens) (UniProt Q8N568); assay: Inhibition of DCAMKL2 (unknown origin) using [gamma-33P]ATP assessed as residual activity at 3 uM; summary of the method: as §2
[32] = molecular target: Serine/threonine-protein kinase pim-1 (Homo sapiens) (UniProt P11309); assay: Inhibition of PIM1 (unknown origin) using [gamma-33P]ATP assessed as residual activity at 3 uM

For `CCc1ccc(-c2ccc3c(c2)-c2[nH]ncc2S(=O)(=O)N3C)cc1`, which Activity [1] is on record?
The Activity was 95%.

And the Activity [2]?
Its Activity is 101%.

What about the Activity [3] of the same molecule?
The Activity was 90%.

What about the Activity [4] of the same molecule?
Its Activity is 96%.

And the Activity [5]?
The Activity was 89%.

And the Activity [6]?
Its Activity is 96%.

And the Activity [7]?
Its Activity is 89%.

What about the Activity [8] of the same molecule?
The Activity was 101%.

And the Activity [9]?
The Activity was 94%.

And the Activity [10]?
The Activity was 97%.

And the Activity [11]?
Its Activity is 81%.

What about the Activity [12] of the same molecule?
The Activity was 86%.

And the Activity [13]?
The Activity was 84%.

And the Activity [14]?
The Activity was 88%.

What about the Activity [15] of the same molecule?
The Activity was 90%.

And the Activity [16]?
The Activity was 102%.

And the Activity [17]?
The Activity was 72%.

What about the Activity [18] of the same molecule?
Its Activity is 91%.

What about the Activity [19] of the same molecule?
The Activity was 91%.

What about the Activity [20] of the same molecule?
The Activity was 87%.

And the Activity [21]?
Its Activity is 80%.

And the Activity [22]?
Its Activity is 87%.

What about the Activity [23] of the same molecule?
The Activity was 93%.

And the Activity [24]?
The Activity was 91%.

What about the Activity [25] of the same molecule?
The Activity was 95%.

What about the Activity [26] of the same molecule?
Its Activity is 95%.

And the Activity [27]?
Its Activity is 98%.

And the Activity [28]?
The Activity was 91%.

And the Activity [29]?
Its Activity is 95%.

And the Activity [30]?
The Activity was 104%.

And the Activity [31]?
The Activity was 101%.

And the Activity [32]?
The Activity was 96%.
